Measurements as given in ChEMBL document CHEMBL2086284, “(Z)-1-aryl-3-arylamino-2-propen-1-ones, highly active stimulators of tubulin polymerization: synthesis, structure-activity relationship (SAR), tubulin polymerization, and cell growth inhibition studies” (J Med Chem, 2012).
Activity calls are given as the source filed them. The calls are words filed in the database; no cut-off is given here.

Legend:
[1] = tested on: K562; test: Cytotoxicity against human K562 cells after 96 hrs by trypan blue exclusion assay; assay type: functional, cell-based; conditions: K562, 96 h
Method in brief: (§1)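 Cells grown in DMEM or RPMI with 10% FBS and penicillin-streptomycin. Seeded at 1.0 × 10^5 cells/mL/well in 6-well dishes; compounds were added 24 h later at various concentrations. Viable cells were counted by trypan blue exclusion from duplicate wells after 96 h of treatment, giving a dose-response endpoint.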

[2] = tested on: DU-145; test: Cytotoxicity against androgen receptor-deficient human DU145 cells after 96 hrs by trypan blue exclusion assay; assay type: functional, cell-based; conditions: DU-145, 96 h; method in brief: as §1
[3] = tested on: SK-BR-3; test: Cytotoxicity against estrogen receptor-deficient human SKBR3 cells after 96 hrs by trypan blue exclusion assay; assay type: functional, cell-based; conditions: SK-BR-3, 96 h; method in brief: as §1
[4] = tested on: HeLa; test: Induction of mitotic arrest in human HeLa cells assessed as increase of phosphorylated histone H3 at Ser10 level at 1 uM after 6 hrs by Western blotting; assay type: functional, cell-based
Method in brief: (§2)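 HeLa treated with 1 μM and harvested at set times. Pellets were frozen, then lysed in HEPES/Triton X-100/NaCl buffer, pH 7.5, with phosphatase and protease inhibitors. Blots were probed sequentially for phospho-histone H3 (Ser10), histone H3, cyclin B1, PLK-1 and BubR1, with GAPDH as loading control. Antibodies: primary 1:1000, secondary 1:10,000. Fold increase is relative to control. N=3.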

[5] = Cytotoxicity against human MESSA/DX5 cells after 96 hrs by trypan blue exclusion assay; assay type: functional, cell-based; conditions: MES-SA/Dx5, 96 h; method in brief: as §1
[6] = tested on: BT-20; test: Cytotoxicity against estrogen receptor-deficient human BT20 cells after 96 hrs by trypan blue exclusion assay; assay type: functional, cell-based; conditions: BT-20, 96 h; method in brief: as §1
[7] = tested on: MIA PaCa-2; test: Cytotoxicity against human MIAPaCa2 cells after 96 hrs by trypan blue exclusion assay; assay type: functional, cell-based; conditions: MIA PaCa-2, 96 h; method in brief: as §1
[8] = tested on: HeLa; test: Induction of mitotic arrest in human HeLa cells assessed as increase of phosphorylated cyclin B1 level at 1 uM after 6 hrs by Western blotting relative to control; assay type: functional; method in brief: as §2
[9] = tested on: HeLa; test: Induction of mitotic arrest in human HeLa cells assessed as increase of phosphorylated PLK1 level at 1 uM after 6 hrs by Western blotting relative to control; assay type: functional; method in brief: as §2
[10] = tested on: NCI-N87; test: Cytotoxicity against human NCI-N87 cells after 96 hrs by trypan blue exclusion assay; assay type: functional, cell-based; conditions: NCI-N87, 96 h; method in brief: as §1
[11] = tested on: HeLa; test: Induction of mitotic arrest in human HeLa cells assessed as dispersed chromosome spread with three or more tubulin bundles at 0.5 uM after 18 hrs by FITC-conjugated DAPI staining based fluorescence microscopy; assay type: functional, cell-based
Method in brief: (§3)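 HeLa grown on glass coverslips and exposed for 18 h to test agent (0.25 or 0.5 μM), paclitaxel or vincristine (0.005 μM), or DMSO. Cells were fixed in 4% paraformaldehyde, blocked, permeabilised, and stained with FITC anti-α-tubulin (1:400) and then DAPI (0.5 ug/mL). Mitotic spindles or interphase cytoplasmic microtubules were scored by fluorescence microscopy at 100x.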

[12] = tested on: BT-474; test: Cytotoxicity against human BT474 cells expressing estrogen receptor after 96 hrs by trypan blue exclusion assay; assay type: functional, cell-based; conditions: BT-474, 96 h; method in brief: as §1
[13] = tested on: Raji; test: Cytotoxicity against human Raji cells after 96 hrs by trypan blue exclusion assay; assay type: functional, cell-based; method in brief: as §1
[14] = tested on: Caco-2; test: Cytotoxicity against human Caco2 cells after 96 hrs by trypan blue exclusion assay; assay type: functional, cell-based; conditions: Caco-2, 96 h; method in brief: as §1
[15] = tested on: HeLa; test: Induction of mitotic arrest in human HeLa cells assessed as increase of phosphorylated BUBR1 level at 1 uM after 6 hrs by Western blotting relative to control; assay type: functional; method in brief: as §2
[16] = Cytotoxicity against human HTB-126 cells after 96 hrs by trypan blue exclusion assay; assay type: functional, cell-based; conditions: HTB126, 96 h; method in brief: as §1
[17] = tested on: HeLa; test: Induction of mitotic arrest in human HeLa cells assessed as unbound chromosome outside metaphase plate at 0.25 uM after 18 hrs by FITC-conjugated DAPI staining based fluorescence microscopy; assay type: functional, cell-based; method in brief: as §3
[18] = tested on: DU-145; test: Cell cycle arrest in human DU145 cells assessed as accumulation at G2/M phase at 2.5 uM by propidium iodide staining based FACS analysis; assay type: functional; conditions: TDE = time-dependent effect
Method in brief: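 DU145 plated at 1.0 × 10^6 cells/dish and dosed 24 h later at 2.5 μM. Floating and trypsinised cells were pooled at 24, 48 and 72 h, fixed in ice-cold 70% ethanol for at least 24 h, stained 30 min at 37 °C with propidium iodide and RNase A, and analysed for DNA content by flow cytometry.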

[19] = Cytotoxicity against human MES-SA cells after 96 hrs by trypan blue exclusion assay; assay type: functional, cell-based; method in brief: as §1
[20] = tested on: SK-MEL-28; test: Cytotoxicity against human SK-MEL-28 cells after 96 hrs by trypan blue exclusion assay; assay type: functional, cell-based; conditions: SK-MEL-28, 96 h; method in brief: as §1
[21] = tested on: HeLa; test: Induction of mitotic arrest in human HeLa cells assessed as increase of phosphorylated Bcl2 level at 1 uM after 24 hrs by Western blotting relative to control; assay type: functional
[22] = tested on: A549; test: Cytotoxicity against human A549 cells after 96 hrs by trypan blue exclusion assay; assay type: functional, cell-based; conditions: A549, 96 h; method in brief: as §1
[23] = tested on: HeLa; test: Cytotoxicity against human HeLa cells after 96 hrs by trypan blue exclusion assay; assay type: functional, cell-based; method in brief: as §1
[24] = tested on: SNU-5; test: Cytotoxicity against human SNU5 cells after 96 hrs by trypan blue exclusion assay; assay type: functional, cell-based; conditions: SNU-5, 96 h; method in brief: as §1
[25] = tested on: HCT-15; test: Cytotoxicity against human HCT15 cells after 96 hrs by trypan blue exclusion assay; assay type: functional, cell-based; conditions: HCT-15, 96 h; method in brief: as §1
[26] = tested on: PANC-1; test: Cytotoxicity against human PANC1 cells after 96 hrs by trypan blue exclusion assay; assay type: functional, cell-based; conditions: PANC-1, 96 h; method in brief: as §1
[27] = tested on: MCF7; test: Cytotoxicity against human MCF7 cells expressing estrogen receptor after 96 hrs by trypan blue exclusion assay; assay type: functional, cell-based; conditions: MCF7, 96 h; method in brief: as §1
[28] = tested on: DU-145; test: Cell cycle arrest in human DU145 cells assessed as accumulation at G2/M phase after 24 hrs using propidium iodide staining by FACS analysis; assay type: functional, cell-based
Method in brief: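 DU145 plated at 1.0 × 10^6 cells per dish, treated 24 h later for 24 h across a range of concentrations. Cells were fixed in ice-cold 70% ethanol, stained with propidium iodide plus RNase A for 30 min at 37 °C, and DNA content was read by flow cytometry. Phases: G1 (2N), S (>2N<4N), G2/M (4N). N=3.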

[29] = tested on: HeLa; test: Inhibition of cytoplasmic microtubule polymerization in human HeLa cells at 0.5 uM after 18 hrs by FITC-conjugated DAPI staining based fluorescence microscopy; assay type: cell-based; method in brief: as §3
[30] = tested on: HeLa; test: Induction of apoptosis in human HeLa cells assessed as cleavage of PARP at 1 uM after 24 hrs by Western blot analysis; assay type: functional, cell-based
Method in brief: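 HeLa exposed to 1.0 μM for a time course. Lysates were resolved on 10% SDS-PAGE, blotted to nitrocellulose and probed with anti-PARP (primary 1:1000, secondary 1:10,000), with ECL detection. Cleaved PARP was taken as the apoptosis/caspase-3 marker. N=3.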

[31] = Cytotoxicity against human COLO320 cells after 96 hrs by trypan blue exclusion assay; assay type: functional, cell-based; conditions: COLO 320, 96 h; method in brief: as §1
[32] = tested on: HeLa; test: Induction of mitotic arrest in human HeLa cells assessed as increase of phosphorylated histone H3 at Ser10 level at 1 uM after 24 hrs by Western blotting relative to control; assay type: functional; method in brief: as §2

Structure (SMILES): COc1cc(C(=O)/C=C\Nc2cccc(O)c2)cc(OC)c1OC
- IC50 [1]: 500 nM
- IC50 [2]: 750 nM

Structure (SMILES): COc1cc(OC)c(C(=O)/C=C\Nc2ccc(Cl)cc2)c(OC)c1
- IC50 [1]: 25000 nM
- IC50 [2]: 25000 nM

Structure (SMILES): COc1ccc(N/C=C\C(=O)c2cc(OC)c(OC)c(OC)c2Br)cc1O
- IC50 [3]: 300 nM
- Activity [4]: Active
- IC50 [5]: 500 nM
- IC50 [6]: 750 nM
- IC50 [7]: 800 nM
- fold change (FC) [8]: 2.5
- fold change (FC) [9]: 2.5
- IC50 [10]: 300 nM
- Activity [11]: Active
- IC50 [1]: 100 nM
- IC50 [12]: 100 nM
- IC50 [13]: 200 nM
- IC50 [14]: 250 nM
- fold change (FC) [15]: 2.95
- IC50 [16]: 100 nM
- Activity [17]: Active
- IC50 [2]: 60 nM
- Activity [18]: tde
- IC50 [19]: 250 nM
- IC50 [20]: 200 nM
- fold change (FC) [21]: 88
- IC50 [22]: 900 nM
- IC50 [23]: 200 nM
- IC50 [24]: 250 nM
- IC50 [25]: 40 nM
- IC50 [26]: 200 nM
- IC50 [27]: 400 nM
- Activity [28]: Dose-dependent effect
- inhibition [29]: inactive
- Activity [30]: Active
- IC50 [31]: 150 nM
- fold change (FC) [32]: 121

Structure (SMILES): COc1cc(C(=O)/C=C\Nc2cc(O)ccc2Cl)cc(OC)c1OC
- IC50 [1]: 2500 nM
- IC50 [2]: 750 nM

Structure (SMILES): COc1cc(C(=O)/C=C\Nc2cccc3cc[nH]c23)cc(OC)c1OC
- IC50 [1]: 2500 nM
- IC50 [2]: 2500 nM

Structure (SMILES): COc1ccc(N/C=C\C(=O)c2cc(OC)c(OC)c(OC)c2[N+](=O)[O-])cc1
- IC50 [1]: 600 nM
- IC50 [2]: 600 nM

Structure (SMILES): COc1cc(C(=O)/C=C\Nc2ccc3[nH]ccc3c2)cc(OC)c1OC
- IC50 [1]: 500 nM
- IC50 [2]: 200 nM

Structure (SMILES): COc1ccc(N/C=C\C(=O)c2cc(OC)c(OC)c(OC)c2Br)cc1
- IC50 [1]: 250 nM
- IC50 [2]: 200 nM

Structure (SMILES): COc1ccccc1N/C=C\C(=O)c1cc(OC)c(OC)c(OC)c1
- IC50 [1]: 2500 nM
- IC50 [2]: 2500 nM
